Reference: ChEMBL document CHEMBL3085739, “Design, synthesis, and biological evaluation of 2-oxo-3,4-dihydropyrimido[4,5-d]pyrimidinyl derivatives as new irreversible epidermal growth factor receptor inhibitors with improved pharmacokinetic properties” (J Med Chem, 2013)
Activity calls are given as the source filed them. No cut-off for these calls is given here.

Legend:
[1] = tested on: Mus musculus; assay: Toxicity in SCID nude mouse xenografted with human NCI-H1975 cells assessed as body weight loss at 10 to 30 mg/kg, po qd after 14 days relative to vehicle-treated control; type: organism-based; parameters: dose 10-30 mg/kg, route oral; details: in vivo, 336 h
Procedure, shortened: (§1)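 SCID mice (6 weeks) were given H1975 cells subcutaneously in the right flank at 2 × 10^6 per mouse. At 200−300 mm3, n = 5 per group were randomized to daily oral vehicle or compound at 10 or 30 mg/kg for 14 days. Vehicle: 1% DMSO, 5% EtOH, 15% castor oil, 79% H2O. Tumors (W²·L/2) and body weight were measured every other day; TGI was calculated against vehicle controls.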

[2] = tested on: Mus musculus; assay: Toxicity in SCID nude mouse xenografted with human NCI-H1975 cells assessed as mortality at 10 to 30 mg/kg, po qd after 14 days; type: organism-based; parameters: dose 10-30 mg/kg, route oral; details: in vivo, 336 h
Procedure, shortened: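 SCID mice (six weeks old) implanted subcutaneously in the right flank with H1975 cells (2 × 10⁶/mouse). Once tumours averaged 200−300 mm³, animals were randomized (n = 5 per group) and given vehicle or drug orally once daily for 14 days. Vehicle: 1% DMSO, 5% EtOH, 15% castor oil, 79% H₂O, at 0.1 mL/20 g. Mice were watched for morbidity, and body weight was recorded every other day.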

[3] = tested on: NCI-H1975; assay: Antitumor activity against human NCI-H1975 cells xenografted in SCID nude mouse assessed as tumor growth inhibition at 10 mg/kg, po qd after 14 days; type: functional; details: NCI-H1975, 336 h, read-out: TGI; procedure, shortened: as §1
[4] = Antiproliferative activity against human HCC827 cells expressing EGFR E746 to A750 deletion mutant after 72 hrs by MTS assay; type: functional, cell-based; details: HCC827, 72 h
Procedure, shortened: (§2)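 MTS proliferation assay: cells exposed to compound for 72 h at six concentrations (0.1 nM to 10 μM), each concentration run six times. Cell number per line set to give an absorbance of 0.5–1.2 at […]. IC50 from a nonlinear sigmoidal dose–response fit. Values are means of at least three independent experiments.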

[5] = Antiproliferative activity against human 95-D cells expressing wild-type EGFR after 72 hrs by MTS assay; type: cell-based; procedure, shortened: as §2
[6] = biological target: T1, Tyrosine-protein kinase JAK3 (Homo sapiens) (UniProt P52333); assay: Binding affinity to JAK3 (unknown origin)
T1 sequence (whole entry): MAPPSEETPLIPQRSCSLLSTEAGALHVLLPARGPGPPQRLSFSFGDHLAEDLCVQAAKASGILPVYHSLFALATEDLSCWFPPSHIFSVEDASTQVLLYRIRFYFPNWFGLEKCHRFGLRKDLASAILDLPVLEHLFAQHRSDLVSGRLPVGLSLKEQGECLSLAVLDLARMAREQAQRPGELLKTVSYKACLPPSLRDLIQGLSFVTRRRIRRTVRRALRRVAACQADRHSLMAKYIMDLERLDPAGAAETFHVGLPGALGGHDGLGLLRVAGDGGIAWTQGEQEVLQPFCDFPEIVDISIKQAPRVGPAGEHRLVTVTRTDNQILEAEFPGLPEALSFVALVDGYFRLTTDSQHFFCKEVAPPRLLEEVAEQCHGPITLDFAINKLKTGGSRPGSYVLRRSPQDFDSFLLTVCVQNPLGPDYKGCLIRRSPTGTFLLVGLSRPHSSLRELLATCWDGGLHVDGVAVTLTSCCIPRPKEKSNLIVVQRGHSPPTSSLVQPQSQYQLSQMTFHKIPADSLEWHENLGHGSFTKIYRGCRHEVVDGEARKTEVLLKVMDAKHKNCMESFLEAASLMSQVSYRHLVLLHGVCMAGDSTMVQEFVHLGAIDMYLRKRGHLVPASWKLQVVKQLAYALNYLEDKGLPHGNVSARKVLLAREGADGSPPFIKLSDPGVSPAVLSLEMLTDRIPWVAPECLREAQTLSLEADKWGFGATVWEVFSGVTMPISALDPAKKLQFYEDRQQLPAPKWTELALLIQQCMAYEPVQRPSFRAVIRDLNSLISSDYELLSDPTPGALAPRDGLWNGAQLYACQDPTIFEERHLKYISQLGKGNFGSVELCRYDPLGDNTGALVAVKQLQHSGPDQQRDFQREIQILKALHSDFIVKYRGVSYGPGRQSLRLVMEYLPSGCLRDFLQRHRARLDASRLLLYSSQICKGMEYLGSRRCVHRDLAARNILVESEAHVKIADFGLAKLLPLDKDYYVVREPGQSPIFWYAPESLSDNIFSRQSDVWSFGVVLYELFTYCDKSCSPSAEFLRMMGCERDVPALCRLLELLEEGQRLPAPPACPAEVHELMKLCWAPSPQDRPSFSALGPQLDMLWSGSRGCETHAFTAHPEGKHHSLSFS

[7] = biological target: Mast/stem cell growth factor receptor Kit (Homo sapiens) (UniProt P10721); assay: Binding affinity to KIT (unknown origin)
Sequence of Mast/stem cell growth factor receptor Kit (Homo sapiens) (P10721 whole entry): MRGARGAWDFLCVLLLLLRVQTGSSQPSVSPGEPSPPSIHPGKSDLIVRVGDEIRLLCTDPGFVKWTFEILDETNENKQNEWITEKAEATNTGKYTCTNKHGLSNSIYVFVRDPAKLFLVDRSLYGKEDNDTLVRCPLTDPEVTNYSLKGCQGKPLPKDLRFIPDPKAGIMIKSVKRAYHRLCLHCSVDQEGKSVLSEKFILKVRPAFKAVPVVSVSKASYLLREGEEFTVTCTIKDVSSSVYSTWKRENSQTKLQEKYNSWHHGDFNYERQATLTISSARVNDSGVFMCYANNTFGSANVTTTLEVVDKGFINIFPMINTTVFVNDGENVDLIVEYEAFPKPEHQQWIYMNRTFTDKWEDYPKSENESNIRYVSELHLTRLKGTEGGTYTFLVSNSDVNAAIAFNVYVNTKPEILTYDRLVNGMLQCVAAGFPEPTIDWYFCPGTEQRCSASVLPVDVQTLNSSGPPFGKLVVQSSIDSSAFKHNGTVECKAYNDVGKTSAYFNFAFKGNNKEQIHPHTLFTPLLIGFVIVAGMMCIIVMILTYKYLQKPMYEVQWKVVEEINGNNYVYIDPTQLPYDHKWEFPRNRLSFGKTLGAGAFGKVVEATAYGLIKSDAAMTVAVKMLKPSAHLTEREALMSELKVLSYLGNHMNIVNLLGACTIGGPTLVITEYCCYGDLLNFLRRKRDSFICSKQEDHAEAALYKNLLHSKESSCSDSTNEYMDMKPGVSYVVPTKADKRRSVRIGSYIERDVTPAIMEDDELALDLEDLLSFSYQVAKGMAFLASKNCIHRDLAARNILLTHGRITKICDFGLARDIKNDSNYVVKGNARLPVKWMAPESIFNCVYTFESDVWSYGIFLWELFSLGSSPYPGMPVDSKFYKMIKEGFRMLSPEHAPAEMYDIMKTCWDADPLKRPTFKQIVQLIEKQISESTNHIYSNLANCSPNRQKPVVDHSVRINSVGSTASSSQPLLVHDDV

[8] = biological target: Tyrosine-protein kinase BTK (Homo sapiens) (UniProt Q06187); assay: Binding affinity to BTK (unknown origin)
[9] = biological target: Tyrosine-protein kinase ABL1 (Homo sapiens) (UniProt P00519); assay: Binding affinity to ABL1 (unknown origin)
Sequence of Tyrosine-protein kinase ABL1 (Homo sapiens) (P00519 whole entry): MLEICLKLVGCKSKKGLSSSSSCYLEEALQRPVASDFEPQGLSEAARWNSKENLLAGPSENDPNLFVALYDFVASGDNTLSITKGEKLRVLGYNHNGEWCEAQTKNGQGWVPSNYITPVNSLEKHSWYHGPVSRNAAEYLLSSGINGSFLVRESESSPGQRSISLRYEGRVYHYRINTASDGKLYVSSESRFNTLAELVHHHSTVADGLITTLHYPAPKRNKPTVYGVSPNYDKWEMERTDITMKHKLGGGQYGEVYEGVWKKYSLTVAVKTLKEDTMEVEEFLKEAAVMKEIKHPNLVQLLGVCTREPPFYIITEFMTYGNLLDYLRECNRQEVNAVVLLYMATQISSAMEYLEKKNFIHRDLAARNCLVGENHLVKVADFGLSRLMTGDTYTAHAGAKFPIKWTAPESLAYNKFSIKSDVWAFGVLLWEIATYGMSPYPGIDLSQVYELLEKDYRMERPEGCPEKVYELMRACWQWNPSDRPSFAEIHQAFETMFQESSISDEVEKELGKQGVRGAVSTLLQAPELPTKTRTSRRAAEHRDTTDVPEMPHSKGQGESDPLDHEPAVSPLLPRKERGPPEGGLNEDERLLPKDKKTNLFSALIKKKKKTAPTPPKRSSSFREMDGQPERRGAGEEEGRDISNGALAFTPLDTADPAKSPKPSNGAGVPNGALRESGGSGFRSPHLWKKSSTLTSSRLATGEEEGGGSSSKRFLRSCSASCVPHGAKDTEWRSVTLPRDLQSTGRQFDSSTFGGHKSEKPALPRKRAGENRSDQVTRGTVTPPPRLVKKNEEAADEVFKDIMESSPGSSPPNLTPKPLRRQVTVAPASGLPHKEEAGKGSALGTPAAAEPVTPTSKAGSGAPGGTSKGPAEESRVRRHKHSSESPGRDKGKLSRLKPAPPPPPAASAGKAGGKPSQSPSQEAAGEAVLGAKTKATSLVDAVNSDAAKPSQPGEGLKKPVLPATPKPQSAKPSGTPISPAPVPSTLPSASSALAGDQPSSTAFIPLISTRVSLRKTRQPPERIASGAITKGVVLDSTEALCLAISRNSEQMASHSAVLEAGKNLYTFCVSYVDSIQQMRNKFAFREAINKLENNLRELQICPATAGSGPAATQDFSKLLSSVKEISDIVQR

[10] = biological target: Epidermal growth factor receptor (Homo sapiens, UniProt P00533, L858R); assay: Inhibition of EGFR L858R mutant (unknown origin); type: protein assay
Sequence of Epidermal growth factor receptor (Homo sapiens, UniProt P00533, L858R) (P00533 25-1210 L858R limits assumed): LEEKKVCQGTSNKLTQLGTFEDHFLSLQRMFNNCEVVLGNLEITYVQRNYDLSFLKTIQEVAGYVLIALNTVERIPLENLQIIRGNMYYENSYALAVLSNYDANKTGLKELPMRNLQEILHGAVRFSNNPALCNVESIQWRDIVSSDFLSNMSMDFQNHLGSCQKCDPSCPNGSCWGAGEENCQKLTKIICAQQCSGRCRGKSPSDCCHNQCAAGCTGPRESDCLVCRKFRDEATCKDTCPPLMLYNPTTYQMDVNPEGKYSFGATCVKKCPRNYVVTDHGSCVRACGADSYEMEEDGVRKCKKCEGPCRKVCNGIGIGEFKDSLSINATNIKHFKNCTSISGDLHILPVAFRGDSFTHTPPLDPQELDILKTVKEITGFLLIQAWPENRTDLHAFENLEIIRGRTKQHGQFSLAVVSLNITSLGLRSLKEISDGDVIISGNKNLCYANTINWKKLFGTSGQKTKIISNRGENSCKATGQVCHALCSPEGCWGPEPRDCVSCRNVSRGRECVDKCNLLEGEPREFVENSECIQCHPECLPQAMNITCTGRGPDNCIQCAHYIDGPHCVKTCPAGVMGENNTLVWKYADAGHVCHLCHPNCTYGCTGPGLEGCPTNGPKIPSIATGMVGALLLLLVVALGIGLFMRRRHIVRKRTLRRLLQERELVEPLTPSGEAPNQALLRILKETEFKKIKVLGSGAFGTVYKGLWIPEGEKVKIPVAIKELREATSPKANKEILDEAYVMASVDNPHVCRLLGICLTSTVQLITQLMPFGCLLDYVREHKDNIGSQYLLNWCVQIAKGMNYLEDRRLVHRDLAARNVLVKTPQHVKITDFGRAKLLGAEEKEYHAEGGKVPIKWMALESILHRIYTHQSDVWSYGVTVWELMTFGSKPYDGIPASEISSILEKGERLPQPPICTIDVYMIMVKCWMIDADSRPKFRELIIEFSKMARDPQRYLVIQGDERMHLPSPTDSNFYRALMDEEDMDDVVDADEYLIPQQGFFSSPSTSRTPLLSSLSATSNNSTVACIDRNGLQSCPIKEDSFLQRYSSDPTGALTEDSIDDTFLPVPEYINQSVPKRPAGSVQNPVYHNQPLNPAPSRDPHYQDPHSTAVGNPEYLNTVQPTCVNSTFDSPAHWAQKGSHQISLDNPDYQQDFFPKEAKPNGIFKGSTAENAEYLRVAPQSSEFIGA

[11] = biological target: Epidermal growth factor receptor (Homo sapiens, UniProt P00533, T790M); assay: Inhibition of EGFR T790M mutant (unknown origin); type: protein assay
[12] = tested on: NCI-H1975; assay: Effect on ERK protein level in human NCI-H1975 cells at 3 to 330 nM after 2 hrs by Western blotting analysis; type: functional, cell-based
Procedure, shortened: (§3)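 H1975 cells were grown 24 h, then treated for 2 h with DMSO or 3–330 nM compound. Lysates were sonicated, run on SDS-PAGE, blotted to PVDF, blocked in 5% BSA/TBST, and probed for phospho/total EGFR (pY1068), Akt and Erk1/2 (pT202/pY204) with peroxidase secondary antibodies. Blots are representative of three experiments.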

[13] = tested on: NCI-H1975; assay: Effect on EGFR protein level in human NCI-H1975 cells at 3 to 330 nM after 2 hrs by Western blotting analysis; type: functional, cell-based; procedure, shortened: as §3
[14] = Oral bioavailability in Sprague-Dawley rat at 25 mg/kg by LC/MS analysis; type: ADME, organism-based; details: in vivo
Procedure, shortened: (§4)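 Male Sprague-Dawley rats (180−220 g), n = 4 per route, single iv dose 5 mg/kg or oral gavage 25 mg/kg. Vehicle was 2% DMSO, 4% EtOH, 4% castor oil, 90% H2O. Orbital sinus blood was taken from 2 min to 72 h into heparinized tubes. Plasma levels were measured by LC/MS with propranolol internal standard and analysed by pharmacokinetic modelling.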

[15] = AUC (0 to infinity) in Sprague-Dawley rat at 5 mg/kg, iv by LC/MS analysis; type: ADME, organism-based; parameters: time infinity, dose 5 mg/kg, route intravenous; details: plasma; procedure, shortened: as §4
[16] = Cmax in Sprague-Dawley rat at 25 mg/kg, po by LC/MS analysis; type: ADME, organism-based; parameters: dose 25 mg/kg, route oral; details: in vivo; procedure, shortened: as §4
[17] = Cmax in Sprague-Dawley rat at 5 mg/kg, iv by LC/MS analysis; type: ADME, organism-based; parameters: dose 5 mg/kg, route intravenous; details: in vivo; procedure, shortened: as §4
[18] = tested on: Epidermal growth factor receptor (Homo sapiens), P00533 [L858R,T790M]; details: NCI-H1975, 110 nM
Sequence of Epidermal growth factor receptor (Homo sapiens), P00533 [L858R,T790M] (P00533 whole entry T790M/L858R, looked up): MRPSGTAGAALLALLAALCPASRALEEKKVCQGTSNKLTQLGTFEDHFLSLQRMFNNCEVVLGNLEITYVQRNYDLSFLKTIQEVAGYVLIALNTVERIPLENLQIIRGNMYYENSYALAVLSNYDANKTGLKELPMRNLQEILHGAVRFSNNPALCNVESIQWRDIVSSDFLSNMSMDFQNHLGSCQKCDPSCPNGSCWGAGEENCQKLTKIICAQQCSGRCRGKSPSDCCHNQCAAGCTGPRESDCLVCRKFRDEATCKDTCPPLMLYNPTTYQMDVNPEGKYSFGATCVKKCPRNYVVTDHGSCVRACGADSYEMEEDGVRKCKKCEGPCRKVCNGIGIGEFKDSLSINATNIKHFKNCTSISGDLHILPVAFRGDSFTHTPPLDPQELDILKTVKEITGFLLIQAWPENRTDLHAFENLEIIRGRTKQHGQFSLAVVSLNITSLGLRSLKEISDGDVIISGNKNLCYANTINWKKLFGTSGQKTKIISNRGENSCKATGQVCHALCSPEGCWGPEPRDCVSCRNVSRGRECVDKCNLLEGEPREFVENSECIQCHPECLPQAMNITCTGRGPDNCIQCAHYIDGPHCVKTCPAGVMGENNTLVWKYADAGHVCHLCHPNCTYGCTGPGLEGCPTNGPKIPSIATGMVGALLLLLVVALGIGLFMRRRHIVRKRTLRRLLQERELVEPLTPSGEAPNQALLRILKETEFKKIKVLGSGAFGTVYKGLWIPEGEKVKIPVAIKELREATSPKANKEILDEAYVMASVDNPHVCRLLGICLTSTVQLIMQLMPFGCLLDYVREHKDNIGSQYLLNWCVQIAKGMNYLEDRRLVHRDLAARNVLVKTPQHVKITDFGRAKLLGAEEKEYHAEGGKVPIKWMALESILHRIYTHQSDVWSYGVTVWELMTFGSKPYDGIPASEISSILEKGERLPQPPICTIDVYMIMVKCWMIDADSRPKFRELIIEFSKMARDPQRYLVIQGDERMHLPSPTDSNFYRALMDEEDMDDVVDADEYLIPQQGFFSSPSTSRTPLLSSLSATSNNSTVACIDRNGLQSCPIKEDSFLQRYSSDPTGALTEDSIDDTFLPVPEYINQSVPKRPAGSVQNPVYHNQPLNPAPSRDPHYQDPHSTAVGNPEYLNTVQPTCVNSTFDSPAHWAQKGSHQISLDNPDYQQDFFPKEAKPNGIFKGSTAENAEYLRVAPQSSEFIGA

Question: Which Activity [1] does the source give for `C=CC(=O)N1CC[C@H](N2C(=O)N(c3ccccc3)Cc3cnc(Nc4ccc(N5CCN(C)CC5)c(C)c4)nc32)C1` here?
Answer: Its Activity is < 5%.

Question: And the Activity [2]?
Answer: Its Activity is “Non-toxic”.

Question: And the inhibition in vivo at 10 mg/kg [3]?
Answer: The inhibition in vivo at 10 mg/kg was 35.4%.

Question: And the IC50 [4]?
Answer: Its IC50 is 5 nM.

Question: And the IC50 [5]?
Answer: Its IC50 is 4000 nM.

Question: What about the Activity [6] of the same molecule?
Answer: Its Activity is “Active”.

Question: What about the Activity [7] of the same molecule?
Answer: Its Activity is “Active”.

Question: What about the Activity [8] of the same molecule?
Answer: The Activity was “Active”.

Question: What about the Activity [9] of the same molecule?
Answer: Its Activity is “Active”.

Question: What about the IC50 [10] of the same molecule?
Answer: The IC50 was 3 nM.

Question: What about the IC50 [11] of the same molecule?
Answer: Its IC50 is 10 nM.

Question: What about the Activity [12] of the same molecule?
Answer: The Activity was “inactive”.

Question: What about the Activity [13] of the same molecule?
Answer: Its Activity is “inactive”.

Question: And the bioavailability [14]?
Answer: The bioavailability was 30%.

Question: And the AUC(0-inf) [15]?
Answer: Its AUC(0-inf) is 1640 ng·h/mL.

Question: What about the Cmax [16] of the same molecule?
Answer: Its Cmax is 1040 ng/mL.

Question: And the Cmax [17]?
Answer: The Cmax was 3980 ng/mL.

Question: And the inhibition [18]?
Answer: The inhibition was “Active”.
